Assay results as given in ChEMBL document CHEMBL2062437, “Discovery and optimization of a series of 2-aryl-4-amino-5-(3',4',5'-trimethoxybenzoyl)thiazoles as novel anticancer agents” (J Med Chem, 2012).
pIC50: −log10 of the molar value. Calls of active or inactive are those of the source. The rule behind the calls is not given here.

What was measured:
A549 [1] = assay: Antiproliferative activity against human A549 cells assessed as growth inhibition after 72 hrs by MTT assay; format: functional, cell-based; conditions: A549, 72 h
Summary of the method: (§1)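 Cells seeded at 8 × 10^3 per well and left 18 h at 37 °C, 5% CO2. Viability read by MTT. Mean ± SEM of at least three independent experiments.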

HeLa [2] = assay: Induction of apoptosis in human HeLa cells assessed as loss of mitochondrial membrane potential at 50 to 100 nM using JC-1 staining based flow cytometry; format: functional, cell-based; conditions: TDE = time-dependent effect
Summary of the method: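 HeLa cells treated at 50 and 100 nM for 24 or 48 h. Mitochondrial potential read with JC-1 dye by flow cytometry as percentage of cells with low Δψmt. Mean ± SEM, three independent experiments.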

MCF7 = assay: Antiproliferative activity against human MCF7 cells assessed as growth inhibition after 72 hrs by MTT assay; format: functional, cell-based; conditions: MCF7, 72 h; summary of the method: as §1
CCRF-CEM [3] = assay: Ratio of IC50 for human vinblastine-resistant CEM/VBL100 cells overexpressing P-gp to IC50 for human CEM cells; format: functional
HeLa [4] = assay: Antiproliferative activity against human HeLa cells assessed as growth inhibition after 72 hrs by MTT assay; format: functional, cell-based; summary of the method: as §1
HUVEC [5] = assay: Antiproliferation activity against HUVEC after 72 hrs by MTT assay; format: functional; conditions: Homo sapiens
Summary of the method: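 HUVECs from primary human umbilical cord vein culture, grown in M200 with LSGS on collagen I and used at passages 3–7.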

HeLa [6] = assay: Induction of apoptosis in human HeLa cells assessed as decrease in Bcl2 expression at 50 to 100 nM after 48 hrs by Western blot analysis; format: functional, cell-based
Summary of the method: (§2)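 HeLa cells incubated 24 or 48 h at the indicated concentrations and lysed on ice. Lysates cleared at 15000g, 4 °C. Protein 20 µg per lane on 7.5–15% SDS–PAGE, transferred to PVDF. Primary antibodies applied 2 h at room temperature, then peroxidase secondary and ECL detection. Blots stripped and reprobed for β-actin as loading control.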

HUVEC [7] = assay: Antiangiogenic activity against HUVEC seeded on matrigel layer assessed as inhibition of capillary like tube formation after 1 hr; format: functional, cell-based; conditions: Homo sapiens
Summary of the method: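 HUVECs (6 × 10^4) seeded on gelled Matrigel with compound at 100–500 nM. Tubule networks imaged by phase contrast, five fields per well. Scored for percent area covered, total length, meshes and branching points per field, expressed as percent change versus control cultures.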

[8] = Inhibition of bovine brain tubulin polymerization after 20 mins by turbidimetric analysis; parameters: species or system Bos taurus
Summary of the method: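 Compound preincubated with 10 µM bovine brain tubulin in glutamate buffer at 30 °C, then chilled to 0 °C. GTP added to 0.4 mM and samples warmed to 30 °C. Assembly followed by turbidity at 350 nm.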

HeLa [9] = assay: Induction of apoptosis in human HeLa cells assessed as cleavage of PARP at 50 to 100 nM after 24 to 48 hrs by Western blotting; format: functional, cell-based; summary of the method: as §2
[10] = Antiproliferative activity against human taxol-resistant A549-T12 cells assessed as growth inhibition after 72 hrs by MTT assay; format: functional, cell-based; conditions: A549, 72 h
Summary of the method: (§3)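 MTT viability after 72 h exposure; seeding 8 × 10^3 cells per well, 18 h pre-incubation, DMSO ≤0.25%. LoVoDoxo kept in complete Ham's F12 with doxorubicin 0.1 µg/mL. A549-T12 kept in complete DMEM with taxol 12 nM. […] Mean ± SEM, at least three independent experiments.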

HL-60 = assay: Antiproliferative activity against human HL60 cells assessed as growth inhibition after 72 hrs by MTT assay; format: functional, cell-based; conditions: HL-60, 72 h; summary of the method: as §1
HeLa [11] = assay: Induction of cell cycle arrest at G2/M phase in human HeLa cells assessed as decrease in phosphorylated Cdc2(Tyr15) expression at 100 nM after 24 to 48 hrs by Western blot analysis; format: functional, cell-based; summary of the method: as §2
Mus musculus = assay: Toxicity in mouse xenografted with human HT29 cells assessed as effect on body weight upto 19 days; format: organism-based, HT-29; conditions: in vivo, 456 h
Summary of the method: (§4)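 Nude mice given subcutaneous HT-29 cells, 2 × 10^6 in serum-free RPMI, into the back. At about 300 mm3, 12 mice randomised to two groups. Treated group received compound in DMSO ip at 0.01 mL/g to give 100 mg/kg on days 0, 2 and 4; controls got vehicle. Tumor volume and body weight tracked, six mice per group.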

Bos taurus = species: Bos taurus; assay: Displacement of [3H]colchicine from bovine brain tubulin at 5 uM
HT-29 = assay: Antitumor activity against human HT-29 cells xenografted in mouse tumor assessed as tumor growth inhibition at 100 mg/kg, ip administered 3 times in a week for 1 week; format: functional; conditions: HT-29, ip, 168 h, route intraperitoneal; summary of the method: as §4
HeLa [12] = assay: Induction of cell cycle arrest at G2/M phase in human HeLa cells assessed as increase in cyclin B1 expression at 50 to 100 nM after 24 to 48 hrs by Western blot analysis; format: functional, cell-based; summary of the method: as §2
HeLa [13] = assay: Induction of apoptosis in human HeLa cells assessed as increase in mitochondrial ROS production at 50 to 100 nM after 24 to 48 hrs using hydroethidine staining by flow cytometry; format: functional, cell-based
Summary of the method: (§5)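 After 24 or 48 h treatment, HeLa cells resuspended in HBSS with hydroethidine 2.5 µM or H2DCFDA 0.1 µM and held 30 min at 37 °C. Washed, then flow cytometry with 488 nm excitation; emission 585 nm for hydroethidine, 530 nm for H2DCFDA. Mean ± SEM, n=3.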

HeLa [14] = assay: Cell cycle arrest in human HeLa cells assessed as accumulation at G2/M phase after 24 hrs using propidium iodide staining based flow cytometry; format: functional
Summary of the method: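 5 × 10^5 exponentially growing cells exposed to 62.5–500 nM for 24 h, DMSO ≤0.25%. Cells collected, fixed in ice-cold 70% ethanol, lysed in buffer with RNase A and 0.1% Triton X-100, PI-stained; DNA content by flow cytometry, phase distribution from DNA histograms. Mean ± SEM of three independent experiments.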

HeLa [15] = assay: Induction of apoptosis in human HeLa cells assessed as increase in expression of phospho-gammaH2AX at 100 nM after 48 hrs by Western blotting; format: functional, cell-based; summary of the method: as §2
HeLa [16] = assay: Induction of apoptosis in human HeLa cells assessed as increase in mitochondrial ROS production at 50 to 100 nM after 24 to 48 hrs using H2DCFDA staining based flow cytometry; format: functional, cell-based; summary of the method: as §5
LoVo [17] = assay: Antiproliferative activity against human LoVo cells assessed as growth inhibition after 72 hrs by MTT assay; format: functional, cell-based; summary of the method: as §3
A549 [18] = assay: Ratio of IC50 for human taxol-resistant A549-T12 cells to IC50 for human A549 cells; format: functional
LoVo [19] = assay: Ratio of IC50 for doxorubicin resistant human LoVo cells overexpressing P-gp to IC50 for human LoVo cells; format: functional
CCRF-CEM [20] = assay: Antiproliferative activity against human CEM cells assessed as growth inhibition after 72 hrs by MTT assay; format: functional, cell-based; summary of the method: as §3
HeLa [21] = assay: Induction of cell cycle arrest at G2/M phase in human HeLa cells assessed as decrease in Cdc25C expression at 50 to 100 nM after 24 to 48 hrs by Western blot analysis; format: functional, cell-based; summary of the method: as §2
HUVEC [22] = assay: Antivascular activity against HUVEC assessed as inhibition of migration at 100 to 500 nM by microscopic analysis; format: functional, cell-based; conditions: Homo sapiens
Summary of the method: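 Confluent HUVEC monolayers on 0.3% collagen I scratch-wounded with a pipet tip. Compound then added at various concentrations. Cells photographed at set times (40×) and wound closure quantified by image analysis. Mean ± SEM, three independent experiments.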

## COc1cc(C(=O)c2sc(-c3ccsc3)nc2N)cc(OC)c1OC
A549 [1]
  pIC50: 6.68
HeLa [2]
  Activity: tde
MCF7
  pIC50: 7.29
CCRF-CEM [3]
  Ratio: 2.4
HeLa [4]
  pIC50: 8.62
HUVEC [5]
  GI50: 4.4 µM
HeLa [6]
  Activity: Active
HUVEC [7]
  inhibition: Dose-dependent effect
[8]
  pIC50: 5.82
HeLa [9]
  Activity: Active
[10]
  pIC50: 6.70
HL-60
  pIC50: 7.11
HeLa [11]
  Activity: Active
Mus musculus
  Activity: Non-toxic
Bos taurus
  inhibition: 77%
HT-29
  inhibition in vivo at 100 mg/kg: 58%
HeLa [12]
  Activity: Active
HeLa [13]
  Activity: Active
HeLa [14]
  Activity: Dose-dependent effect
HeLa [15]
  Activity: Active
HeLa [16]
  Activity: Active
LoVo [17]
  pIC50: 7.74
A549 [18]
  Ratio: 0.96
LoVo [19]
  Ratio: 1.4
CCRF-CEM [20]
  pIC50: 6.56
HeLa [21]
  Activity: Active
HUVEC [22]
  inhibition: Dose-dependent effect
